The values that follow come from article PMC7591136 (ACS biomaterials science & engineering, 2019).

A short description of data set [1]: pKa determination by UV–vis titration. The class given is physicochemical. The settings on record: neutral pH.
The test system of another data set is HIV-1 BaL. Type of data set: cell-based. The settings on record: Human immunodeficiency virus 1, BAL, TZM-bl, 48 h.
Data set [2] in a line: Partition coefficients, 1-octanol / PBS pH 7.4, shake flask. Type of data set: physicochemical. The settings on record: 1-octanol / PBS pH 7.4, 20 °C. Put shortly:
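Shake-flask (OECD) partitioning between 1-octanol and PBS pH 7.4 at 20 °C, run in triplicate with three different organic:aqueous volume ratios. Analyte was kept below 2.0 mM in each phase. Phases were separated by centrifugation and quantified by C-18 reverse-phase HPLC (35 °C, UV 300 nm) against 8-point standard curves (0.005–1.000 mg/mL). For the ionizable parent drug, the value is a distribution coefficient.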

For data set [3] the following is noted: cited from earlier work.

SMILES strings stand for the structures. ≈ marks a conversion by molar mass, not a printed value.

Broadly, the IC50 is the midpoint of a concentration-inhibition curve. Read a high IC50 as weaker potency. In general, aqueous solubility refers to the concentration that dissolves in the medium under given conditions.

`Cc1nnc(C(=O)NC(C)(C)c2nc(C(=O)NCc3ccc(F)cc3)c(O)c(=O)n2C)o1` [RAL, raltegravir] gave an ionized fraction in data set [1] of more than 85%. This molecule also registered a half-inhibitory concentration (IC50) with HIV-1 BaL of 4.5 ± 0.5 nM. In addition, the “apparent POW (distribution coefficient)” value in data set [2] stood at 2.0. For the same molecule, the aqueous solubility in data set [3] (neutral form) was 1300 µg/mL (≈ 2930 µM).

With `Cc1cc(C)c(Nc2ccnc(Nc3ccc(C#N)cc3)n2)c(C)c1` [dapivirine], in data set [3], the reported aqueous solubility was less than 10 µg/mL.

As for `O=C1Nc2ccc(Cl)cc2[C@@](C#CC2CC2)(C(F)(F)F)O1` [efavirenz], the reported aqueous solubility in data set [3] was less than 10 µg/mL.

In the case of `Cc1cccc(C)c1OCC(=O)N[C@@H](Cc1ccccc1)[C@@H](O)C[C@H](Cc1ccccc1)NC(=O)[C@H](C(C)C)N1CCCNC1=O` [liponavir], in data set [3], the reported aqueous solubility was less than 10 µg/mL.
